Experimental data published in PMC3954597 (Biochemistry, 2014).
Values joined by “and” are separate entries in the source; they are usually repeats but may differ in a detail not shown here. Equal values may be shown once.

Experiments:
[1] = molecular target: T1, PTPRD (Homo sapiens, UniProt P23468); test: PTP assay, PTPRD; assay type: biochemical
T1 sequence (P23468 1299-1899): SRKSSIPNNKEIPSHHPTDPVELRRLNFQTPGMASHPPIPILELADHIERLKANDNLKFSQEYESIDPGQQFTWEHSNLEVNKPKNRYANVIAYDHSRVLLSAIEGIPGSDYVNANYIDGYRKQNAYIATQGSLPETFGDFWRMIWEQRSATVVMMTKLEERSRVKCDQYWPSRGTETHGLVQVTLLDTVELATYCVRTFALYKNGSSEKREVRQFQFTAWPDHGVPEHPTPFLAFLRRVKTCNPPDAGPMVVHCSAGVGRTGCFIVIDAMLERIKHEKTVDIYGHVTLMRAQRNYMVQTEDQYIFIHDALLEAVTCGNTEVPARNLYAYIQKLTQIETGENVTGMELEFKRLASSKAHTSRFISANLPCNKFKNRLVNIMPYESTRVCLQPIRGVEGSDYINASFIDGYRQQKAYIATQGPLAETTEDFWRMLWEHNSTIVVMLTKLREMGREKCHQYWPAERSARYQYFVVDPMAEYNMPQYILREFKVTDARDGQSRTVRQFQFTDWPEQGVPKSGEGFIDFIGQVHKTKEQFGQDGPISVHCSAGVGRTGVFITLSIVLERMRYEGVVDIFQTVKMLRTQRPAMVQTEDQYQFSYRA

[2] = molecular target: T2, TCPTP (Homo sapiens, UniProt P17706); test: PTP assay, TCPTP; assay type: biochemical
T2 sequence (P17706 1-314): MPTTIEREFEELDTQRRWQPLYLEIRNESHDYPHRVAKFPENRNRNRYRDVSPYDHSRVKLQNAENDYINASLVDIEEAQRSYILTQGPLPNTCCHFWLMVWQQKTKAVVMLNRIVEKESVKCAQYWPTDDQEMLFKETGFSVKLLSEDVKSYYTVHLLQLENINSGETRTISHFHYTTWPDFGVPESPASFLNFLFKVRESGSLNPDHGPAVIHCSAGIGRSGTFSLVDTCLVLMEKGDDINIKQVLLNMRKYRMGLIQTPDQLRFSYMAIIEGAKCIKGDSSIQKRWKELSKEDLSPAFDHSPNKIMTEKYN

[3] = molecular target: PTPRA (Homo sapiens, UniProt P18433); test: PTP assay, PTPRA; assay type: biochemical
Outline: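 His-tagged PTPRA catalytic domain (aa 224–802), expressed in E. coli. Dephosphorylation was followed continuously at 282 nm (Δε = 1102 M−1 cm−1). Initial rates were fitted to Michaelis-Menten or V = kcat[E][S]/KM, or full progress curves were fitted to depletion.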

[4] = molecular target: T3, PTPRO (Homo sapiens, UniProt Q16827); test: PTP assay, PTPRO; assay type: biochemical; settings: for Km / kcat / kcat/KM x10^6: catalytic domain, 100 mM HEPES pH 7.4, monitored at 282 nm
T3 sequence (Q16827 938-1195 limits assumed): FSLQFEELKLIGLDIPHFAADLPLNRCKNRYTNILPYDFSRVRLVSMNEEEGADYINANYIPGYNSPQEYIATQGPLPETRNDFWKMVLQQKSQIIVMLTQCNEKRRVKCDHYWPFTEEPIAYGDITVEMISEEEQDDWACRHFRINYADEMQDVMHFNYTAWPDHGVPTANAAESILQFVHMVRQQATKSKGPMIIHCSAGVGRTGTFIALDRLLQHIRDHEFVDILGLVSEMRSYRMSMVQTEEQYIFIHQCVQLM

[5] = molecular target: PTPRB (Homo sapiens, UniProt P23467); test: PTP assay, PTPRB; assay type: biochemical; settings: for Km / kcat / kcat/KM x10^6: catalytic domain, 100 mM HEPES pH 7.4, monitored at 282 nm
Chain of PTPRB (P23467 1686-1971): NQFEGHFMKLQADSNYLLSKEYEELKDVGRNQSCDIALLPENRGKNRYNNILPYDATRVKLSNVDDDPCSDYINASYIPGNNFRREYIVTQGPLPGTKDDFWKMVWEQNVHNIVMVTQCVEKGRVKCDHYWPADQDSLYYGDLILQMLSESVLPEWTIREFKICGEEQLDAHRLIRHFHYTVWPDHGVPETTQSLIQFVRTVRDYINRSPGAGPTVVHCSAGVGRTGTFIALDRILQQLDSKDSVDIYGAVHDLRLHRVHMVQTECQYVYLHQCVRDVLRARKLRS

[6] = molecular target: T4, SHP-2 (Homo sapiens, UniProt Q06124); settings: catalytic domain; cited from earlier work
T4 sequence (Q06124 199-593): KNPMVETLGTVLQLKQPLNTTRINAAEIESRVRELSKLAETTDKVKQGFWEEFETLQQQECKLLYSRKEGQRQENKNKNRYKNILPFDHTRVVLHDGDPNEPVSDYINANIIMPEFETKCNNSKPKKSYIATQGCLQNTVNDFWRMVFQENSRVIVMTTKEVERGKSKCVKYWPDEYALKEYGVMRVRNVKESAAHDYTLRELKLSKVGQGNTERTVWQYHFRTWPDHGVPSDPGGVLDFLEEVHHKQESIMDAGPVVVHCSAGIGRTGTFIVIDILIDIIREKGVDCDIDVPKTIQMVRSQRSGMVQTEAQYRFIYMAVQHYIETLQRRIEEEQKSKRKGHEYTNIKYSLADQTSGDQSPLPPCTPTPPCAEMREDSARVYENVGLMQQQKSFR

[7] = molecular target: T5, HePTP (Homo sapiens, UniProt P35236); test: PTP assay, HePTP; assay type: biochemical
T5 sequence (P35236 43-356): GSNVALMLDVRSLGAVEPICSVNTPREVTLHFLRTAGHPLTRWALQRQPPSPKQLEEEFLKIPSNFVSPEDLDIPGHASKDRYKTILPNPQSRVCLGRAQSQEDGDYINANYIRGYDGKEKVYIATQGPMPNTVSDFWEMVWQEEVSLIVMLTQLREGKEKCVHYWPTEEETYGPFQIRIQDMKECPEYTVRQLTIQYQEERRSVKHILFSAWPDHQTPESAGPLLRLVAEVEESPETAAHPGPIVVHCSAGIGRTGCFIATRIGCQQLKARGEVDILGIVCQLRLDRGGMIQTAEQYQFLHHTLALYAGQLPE

[8] = catalytic domain, 100 mM HEPES pH 7.4, monitored at 282 nm
[9] = kcat/KM of neutral peptide over basic Ac-YRKRFpYRYKF-NH2
[10] = kcat/KM of acidic peptide over basic Ac-YRKRFpYRYKF-NH2
[11] = kcat/KM of acidic peptide over neutral Ac-SASASpYSASA-NH2

Ac-SASASpYSASA-NH2
kcat/KM x10^6 [1, 8]: 0.00068 x10^6 M^−1 s^−1 | Neutral/Basic ratio of kcat/KM values [1, 9]: 1 | Km [2, 8]: 10 ± 1 µM | kcat [2, 8]: 17 ± 2 s⁻¹ | kcat/KM x10^6 [2, 8]: 1.7 x10^6 M^−1 s^−1 | Neutral/Basic ratio of kcat/KM values [2, 9]: 53 | kcat/KM x10^6 [3, 8]: 0.023 x10^6 M^−1 s^−1 | Neutral/Basic ratio of kcat/KM values [3, 9]: 0.5 | Km [4]: 250 ± 10 µM | kcat [4]: 240 ± 8 s⁻¹ | kcat/KM x10^6 [4]: 0.94 x10^6 M^−1 s^−1 | Neutral/Basic ratio of kcat/KM values [4, 9]: 18 | Km [5]: 26 ± 1 µM | kcat [5]: 56 ± 2 s⁻¹ | kcat/KM x10^6 [5]: 2.2 x10^6 M^−1 s^−1 | Neutral/Basic ratio of kcat/KM values [5, 9]: 77 | Km [6]: 2300 ± 400 µM | kcat [6]: 42 ± 5 s^−1 and 42 ± 5 ^c s^−1 | kcat/KM x10^6 [6]: 0.018 x10^6 M^−1 s^−1 and 0.018 ^c x10^6 M^−1 s^−1 | kcat/KM x10^6 [7, 8]: 0.0006 x10^6 M^−1 s^−1

Ac-YDEDFpYDYEF-NH2
Km [1, 8]: > 60 µM | kcat [1, 8]: >0.86 s⁻¹ | kcat/KM x10^6 [1, 8]: 0.014 x10^6 M^−1 s^−1 | Acidic/Basic ratio of kcat/KM values [1, 10]: 21 | Acidic/Neutral ratio of kcat/KM values [1, 11]: 21 | Km [3, 8]: 260 ± 30 µM | kcat [3, 8]: 19 ± 0.6 s⁻¹ | kcat/KM x10^6 [3, 8]: 0.075 x10^6 M^−1 s^−1 | Acidic/Basic ratio of kcat/KM values [3, 10]: 2 | Acidic/Neutral ratio of kcat/KM values [3, 11]: 3 | Km [4]: 5.7 ± 0.8 µM | kcat [4]: 200 ± 10 s⁻¹ | kcat/KM x10^6 [4]: 35 x10^6 M^−1 s^−1 | Acidic/Basic ratio of kcat/KM values [4, 10]: 660 | Acidic/Neutral ratio of kcat/KM values [4, 11]: 37 | Km [5]: 1.8 ± 0.4 µM | kcat [5]: 55 ± 2 s⁻¹ | kcat/KM x10^6 [5]: 31 x10^6 M^−1 s^−1 | Acidic/Basic ratio of kcat/KM values [5, 10]: 1100 | Acidic/Neutral ratio of kcat/KM values [5, 11]: 14 | Km [7, 8]: 280 ± 25 µM | kcat [7, 8]: 7.0 ± 0.3 s⁻¹ | kcat/KM x10^6 [7, 8]: 0.025 x10^6 M^−1 s^−1 | Acidic/Basic ratio of kcat/KM values [7, 10]: 2500 | Acidic/Neutral ratio of kcat/KM values [7, 11]: 42

Ac-YRKRFpYRYKF-NH2
kcat/KM x10^6 [1, 8]: 0.0007 x10^6 M^−1 s^−1 | kcat/KM x10^6 [2, 8]: 0.032 x10^6 M^−1 s^−1 | kcat/KM x10^6 [3, 8]: 0.045 x10^6 M^−1 s^−1 | kcat/KM x10^6 [4]: 0.053 x10^6 M^−1 s^−1 | kcat/KM x10^6 [5]: 0.028 x10^6 M^−1 s^−1 | kcat/KM x10^6 [7, 8]: 0.000010 x10^6 M^−1 s^−1
